Columns and labels:
Type in all cases: functional
[1] = test system: KM12; assay: Cytotoxicity against human KM12 cells assessed as cell growth at 10 uM after 48 hrs by SRB assay relative to control; settings: KM12, 48 h, read-out: Activity
Method in brief: (§1)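 NCI primary screen of about 60 human tumour lines. Cells inoculated and preincubated, then a single test concentration added and cultures incubated 48 h. Result given as percent growth (G%) of treated versus untreated control cells.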

[2] = test system: HCC 2998; assay: Cytotoxicity against human HCC2998 cells assessed as cell growth at 10 uM after 48 hrs by SRB assay relative to control; settings: HCC 2998, 48 h, read-out: Activity; method in brief: as §1
[3] = test system: Malme-3M; assay: Cytotoxicity against human MALME-3M cells assessed as cell growth at 10 uM after 48 hrs by SRB assay relative to control; settings: read-out: Activity; method in brief: as §1
[4] = test system: BT-549; assay: Cytotoxicity against human BT549 cells assessed as cell growth at 10 uM after 48 hrs by SRB assay relative to control; settings: BT-549, 48 h, read-out: Activity; method in brief: as §1
[5] = test system: MDA-MB-435; assay: Cytotoxicity against human MDA-MB-435 cells assessed as cell growth at 10 uM after 48 hrs by SRB assay relative to control; settings: MDA-MB-435, 48 h, read-out: Activity
[6] = test system: OVCAR-3; assay: Cytotoxicity against human OVCAR3 cells assessed as cell growth at 10 uM after 48 hrs by SRB assay relative to control; settings: OVCAR-3, 48 h, read-out: Activity
[7] = test system: NCI-H226; assay: Cytotoxicity against human NCI-H226 cells assessed as cell growth at 10 uM after 48 hrs by SRB assay relative to control; settings: NCI-H226, 48 h, read-out: Activity
[8] = test system: COLO 205; assay: Cytotoxicity against human COLO205 cells assessed as cell growth at 10 uM after 48 hrs by SRB assay relative to control; settings: COLO 205, 48 h, read-out: Activity; method in brief: as §1
[9] = test system: NCI-H23; assay: Cytotoxicity against human NCI-H23 cells assessed as cell growth at 10 uM after 48 hrs by SRB assay relative to control; settings: NCI-H23, 48 h, read-out: Activity
[10] = test system: K562; assay: Cytotoxicity against human K562 cells assessed as cell growth at 10 uM after 48 hrs by SRB assay relative to control; settings: K562, 48 h, read-out: Activity; method in brief: as §1
[11] = test system: SN12C; assay: Cytotoxicity against human SN12C cells assessed as cell growth at 10 uM after 48 hrs by SRB assay relative to control; settings: read-out: Activity
[12] = test system: HCT-116; assay: Cytotoxicity against human HCT116 cells assessed as cell growth at 10 uM after 48 hrs by SRB assay relative to control; settings: HCT-116, 48 h, read-out: Activity; method in brief: as §1
[13] = test system: TK-10; assay: Cytotoxicity against human TK10 cells assessed as cell growth at 10 uM after 48 hrs by SRB assay relative to control; settings: TK-10, 48 h, read-out: Activity
Method in brief: (§2)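 NCI single-dose primary screen across about 60 human tumour lines. Each line was inoculated and preincubated on microtiter plates, then exposed to one concentration of agent for 48 h. Growth is reported as percent growth (G%) of treated cells versus untreated control cells.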

[14] = test system: MDA-MB-468; assay: Cytotoxicity against human MDA-MB-468 cells assessed as cell growth at 10 uM after 48 hrs by SRB assay relative to control; settings: MDA-MB-468, 48 h, read-out: Activity
[15] = test system: SK-MEL-2; assay: Cytotoxicity against human SK-MEL-2 cells assessed as cell growth at 10 uM after 48 hrs by SRB assay relative to control; settings: SK-MEL-2, 48 h, read-out: Activity
[16] = test system: OVCAR-8; assay: Cytotoxicity against human OVCAR8 cells assessed as cell growth at 10 uM after 48 hrs by SRB assay relative to control; settings: OVCAR-8, 48 h, read-out: Activity
[17] = test system: SW-620; assay: Cytotoxicity against human SW620 cells assessed as cell growth at 10 uM after 48 hrs by SRB assay relative to control; settings: SW-620, 48 h, read-out: Activity; method in brief: as §2
[18] = test system: PC-3; assay: Cytotoxicity against human PC3 cells assessed as cell growth at 10 uM after 48 hrs by SRB assay relative to control; settings: PC-3, 48 h, read-out: Activity
[19] = test system: SNB-75; assay: Cytotoxicity against human SNB75 cells assessed as cell growth at 10 uM after 48 hrs by SRB assay relative to control; settings: SNB-75, 48 h, read-out: Activity
[20] = test system: A498; assay: Cytotoxicity against human A498 cells assessed as cell growth at 10 uM after 48 hrs by SRB assay relative to control; settings: A498, 48 h, read-out: Activity; method in brief: as §1
[21] = test system: HCT-15; assay: Cytotoxicity against human HCT15 cells assessed as cell growth at 10 uM after 48 hrs by SRB assay relative to control; settings: HCT-15, 48 h, read-out: Activity; method in brief: as §1
[22] = test system: HOP-62; assay: Cytotoxicity against human HOP62 cells assessed as cell growth at 10 uM after 48 hrs by SRB assay relative to control; settings: HOP-62, 48 h, read-out: Activity; method in brief: as §1
[23] = test system: 786-0; assay: Cytotoxicity against human 786-0 cells assessed as cell growth at 10 uM after 48 hrs by SRB assay relative to control; settings: 786-0, 48 h, read-out: Activity; method in brief: as §1
[24] = test system: CAKI-1; assay: Cytotoxicity against human Caki1 cells assessed as cell growth at 10 uM after 48 hrs by SRB assay relative to control; settings: CAKI-1, 48 h, read-out: Activity; method in brief: as §1
[25] = test system: MCF7; assay: Cytotoxicity against human MCF7 cells assessed as cell growth at 10 uM after 48 hrs by SRB assay relative to control; settings: MCF7, 48 h, read-out: Activity; method in brief: as §1
[26] = test system: MDA-MB-231; assay: Cytotoxicity against human MDA-MB-231 cells assessed as cell growth at 10 uM after 48 hrs by SRB assay relative to control; settings: MDA-MB-231, 48 h, read-out: Activity; method in brief: as §1
[27] = test system: SK-MEL-5; assay: Cytotoxicity against human SK-MEL-5 cells after 48 hrs by SRB assay; settings: SK-MEL-5, 48 h; for TGI: read-out: pTGI (converted)
Method in brief: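 Five-dose screen, 10-fold or ½-log dilutions, compound stock in DMSO. Cells were in RPMI 1640 with 5% FBS and 2 mM glutamine at 5000–40,000 cells/well, preincubated 24 h, 37 °C, 5% CO₂, with a time-zero plate TCA-fixed. After 48 h drug exposure, cells were TCA-fixed and stained with 0.4% SRB, read at 515 nm. GI50, TGI and LC50 were derived from time-zero, control and test absorbances.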

[28] = test system: HOP-62; assay: Cytotoxicity against human HOP62 cells after 48 hrs by SRB assay; settings: HOP-62, 48 h; for TGI: read-out: pTGI (converted)
Method in brief: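 NCI 60-cell five-dose screen. Cells grown in RPMI 1640 with 5% FBS and 2 mM glutamine, plated at 5000–40,000 cells/well, and preincubated 24 h at 37 °C in 5% CO2. Time-zero plates fixed with TCA. Five serial dilutions of DMSO stock added, then 48 h exposure. TCA fixation, 0.4% SRB staining, absorbance read at 515 nm. GI50 from [(Ti−Tz)/(C−Tz)]×100 = 50.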

Structure (SMILES) | growth at 10 µM [1] [%] | growth at 10 µM [2] [%] | growth at 10 µM [3] [%] | growth at 10 µM [5] [%] | growth at 10 µM [6] [%] | growth at 10 µM [7] [%] | growth at 10 µM [8] [%] | growth at 10 µM [9] [%] | growth at 10 µM [10] [%] | growth at 10 µM [11] [%] | growth at 10 µM [12] [%] | growth at 10 µM [13] [%] | growth at 10 µM [14] [%] | growth at 10 µM [15] [%] | growth at 10 µM [16] [%] | growth at 10 µM [17] [%] | growth at 10 µM [19] [%] | growth at 10 µM [20] [%] | growth at 10 µM [21] [%] | growth at 10 µM [22] [%] | other results
CSC1=Nc2c(c(C)c(C)n2CCCC(=O)NCCc2cnc[nH]2)C2=NC(=O)CN12 | 171 | 118 | 109 | 116 | 165 | 106 | 132 | 103 | 100 | 100 | 96 | 139 | 89 | 121 | 108 | 104 | 78 | 107 | 109 | 109 | growth at 10 µM [4]: 120%; growth at 10 µM [18]: 100%; growth at 10 µM [23]: 110%; growth at 10 µM [24]: 111%; growth at 10 µM [25]: 94%; growth at 10 µM [26]: 110%
CSC1=Nc2c(c(C)c(-c3ccccc3)n2CCCCl)C2=NC(=O)CN12 | 26 | 72 | 83 | -31 | 85 | 79 | 79 | 78 | 19 | 86 | 27 | 105 | 47 | 75 | 88 | 44 | 21 | 47 | 65 | 64 | growth at 10 µM [4]: 61%; GI50 [27]: 3.47 µM; LC50 [27]: 38 µM; TGI [27]: 14.1 µM; GI50 [28]: 11 µM; LC50 [28]: > 100 µM; TGI [28]: 63.1 µM; growth at 10 µM [18]: 69%; growth at 10 µM [23]: 78%; growth at 10 µM [24]: 58%; growth at 10 µM [25]: 36%; growth at 10 µM [26]: 65%
CSC1=Nc2c(c(C)c(-c3ccccc3)n2CCCN2CCCCC2)C2=NC(=O)CC(C)N12 (stereo not drawn) | 2 | 61 | 57 | 26 | 24 | 69 | -87 | 63 | 12 | 45 | 43 | 49 | -19 | 63 | 45 | 62 | 50 | 81 | 81 | 82 | GI50 [27]: 2 µM; LC50 [27]: 14.8 µM; TGI [27]: 4.9 µM; GI50 [28]: 3.16 µM; LC50 [28]: > 100 µM; TGI [28]: 26.3 µM; growth at 10 µM [23]: 80%; growth at 10 µM [24]: 67%; growth at 10 µM [25]: 14%; growth at 10 µM [26]: 70%
